Reference: ChEMBL document CHEMBL1149770, “Synthesis and antimicrobial studies of novel dichlorofluorophenyl containing aminotriazolothiadiazines” (2008)
≈ marks a conversion by molar mass, not a printed value.

Tests used:
Escherichia coli = experiment: Antibacterial activity against Escherichia coli ATCC 25922 after 24 hrs by broth dilution technique; assay type: functional; conditions: ATCC 25922, 24 h
Procedure, shortened: (§1)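 MIC by broth dilution in nutrient broth with logarithmic serial twofold dilutions of compound. Inoculum approx. 5×10^5 c.f.u actively dividing bacteria. Incubated 24 h at 37 °C, growth monitored visually and spectrophotometrically. MIC taken as the lowest concentration (highest dilution) arresting growth. Ciprofloxacin reference.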

[1] = tested on: Trichophyton mentagrophytes; experiment: Antifungal activity against Trichophyton mentagrophytes after 48 hrs […]; assay type: functional
Staphylococcus aureus [2] = experiment: Antibacterial activity against Staphylococcus aureus ATCC 25923 after 24 hrs by broth dilution technique; assay type: functional; conditions: ATCC 25923, 24 h; procedure, shortened: as §1
Aspergillus fumigatus [3] = experiment: Antifungal activity against Aspergillus fumigatus after 48 hrs […]; assay type: functional
Pseudomonas aeruginosa [4] = experiment: Antibacterial activity against Pseudomonas aeruginosa ATCC 27853 assessed as inhibition zone diameter after 24 hrs […]; assay type: functional
Procedure, shortened: (§2)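 Disc diffusion on nutrient agar. Inoculum 1-2 × 10^7 c.f.u/ml (0.5 McFarland) spread over the plate surface. Sterile 6.25 mm filter-paper discs soaked in a known concentration of compound. Solvent and growth controls included. Plates incubated inverted 24 h at 37 °C, then inhibition zone diameter measured in mm. Ciprofloxacin reference.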

Streptococcus pyogenes [5] = experiment: Antibacterial activity against Streptococcus pyogenes after 24 hrs by broth dilution technique; assay type: functional; procedure, shortened: as §1
Talaromyces marneffei [6] = experiment: Antifungal activity against Penicillium marneffei assessed as inhibition zone diameter […] by agar dilution method; assay type: functional
Procedure, shortened: (§3)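 Compounds in DMSO placed in punched wells on Sabouraud agar (peptone, glucose, agar, pH 5.7) lawned with saline spore suspension. Plates pre-dried 1 h at 37 °C. Controls in triplicate, incubation at 37 °C for 3-4 days, then inhibition zone diameter read in mm. Amphotericin B reference.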

Aspergillus flavus [7] = experiment: Antifungal activity against Aspergillus flavus after 48 hrs […]; assay type: functional
Candida albicans [8] = experiment: Antifungal activity against Candida albicans assessed as inhibition zone diameter […] by agar dilution method; assay type: functional; procedure, shortened: as §3
Aspergillus fumigatus [9] = experiment: Antifungal activity against Aspergillus fumigatus assessed as inhibition zone diameter […] by agar dilution method; assay type: functional; procedure, shortened: as §3
Staphylococcus aureus [10] = experiment: Antibacterial activity against Staphylococcus aureus ATCC 25923 assessed as inhibition zone diameter after 24 hrs […]; assay type: functional; procedure, shortened: as §2
Candida albicans [11] = experiment: Antifungal activity against Candida albicans after 48 hrs […]; assay type: functional
Klebsiella pneumoniae [12] = experiment: Antibacterial activity against Klebsiella pneumoniae after 24 hrs by broth dilution technique; assay type: functional; procedure, shortened: as §1
Klebsiella pneumoniae [13] = experiment: Antibacterial activity against Klebsiella pneumoniae assessed as inhibition zone diameter after 24 hrs […]; assay type: functional; procedure, shortened: as §2
Pseudomonas aeruginosa [14] = experiment: Antibacterial activity against Pseudomonas aeruginosa ATCC 27853 after 24 hrs by broth dilution technique; assay type: functional; conditions: ATCC 27853, 24 h; procedure, shortened: as §1
Talaromyces marneffei [15] = experiment: Antifungal activity against Penicillium marneffei after 48 hrs […]; assay type: functional
[16] = tested on: Trichophyton mentagrophytes; experiment: Antifungal activity against Trichophyton mentagrophytes assessed as inhibition zone diameter […] by agar dilution method; assay type: functional; procedure, shortened: as §3
Streptococcus pyogenes [17] = experiment: Antibacterial activity against Streptococcus pyogenes assessed as inhibition zone diameter after 24 hrs by disc diffusion method
Aspergillus flavus [18] = experiment: Antifungal activity against Aspergillus flavus assessed as inhibition zone diameter […] by agar dilution method; assay type: functional; procedure, shortened: as §3

Row | SMILES | MIC (Escherichia coli) [µg/mL] | MIC [1] [µg/mL] | MIC (Staphylococcus aureus [2]) [µg/mL] | MIC (Aspergillus fumigatus [3]) [µg/mL] | MIC (Streptococcus pyogenes [5]) [µg/mL] | MIC (Aspergillus flavus [7]) [µg/mL] | MIC (Candida albicans [11]) [µg/mL] | MIC (Klebsiella pneumoniae [12]) [µg/mL] | MIC (Pseudomonas aeruginosa [14]) [µg/mL] | MIC (Talaromyces marneffei [15]) [µg/mL] | inhibition zone (IZ) (Pseudomonas aeruginosa [4]) [mm] | inhibition zone (IZ) (Talaromyces marneffei [6]) [mm] | inhibition zone (IZ) (Candida albicans [8]) [mm] | inhibition zone (IZ) (Aspergillus fumigatus [9]) [mm] | inhibition zone (IZ) (Staphylococcus aureus [10]) [mm] | inhibition zone (IZ) (Klebsiella pneumoniae [13]) [mm] | inhibition zone (IZ) [16] [mm] | inhibition zone (IZ) (Streptococcus pyogenes [17]) [mm] | inhibition zone (IZ) (Aspergillus flavus [18]) [mm]
1 | Fc1ccc(NC2=Nn3c(nnc3-c3cc(F)c(Cl)cc3Cl)SC2)cc1 | 6.25 (≈ 15.2 µM) | 6.25 (≈ 15.2 µM) | 12.5 (≈ 30.3 µM) | 25 (≈ 60.6 µM) | 6.25 (≈ 15.2 µM) | > 100 | 12.5 (≈ 30.3 µM) | 12.5 (≈ 30.3 µM) | 12.5 (≈ 30.3 µM) | 6.25 (≈ 15.2 µM) | 24 | 19 | 14 | 6 | 15 | 16 | 18 | 22 | –
2 | Fc1ccc(NC2=Nn3c(nnc3-c3cc(F)c(Cl)cc3Cl)SC2)cc1Cl | 6.25 (≈ 14 µM) | 25 (≈ 56 µM) | > 100 | > 100 | 6.25 (≈ 14 µM) | > 100 | > 100 | 12.5 (≈ 28 µM) | 12.5 (≈ 28 µM) | 12.5 (≈ 28 µM) | 20 | 16 | – | – | – | 11 | 10 | 18 | –
3 | Fc1cc(-c2nnc3n2N=C(Nc2cccc(Cl)c2Cl)CS3)c(Cl)cc1Cl | 12.5 (≈ 27 µM) | 25 (≈ 54 µM) | > 100 | 12.5 (≈ 27 µM) | – | > 100 | > 100 | 12.5 (≈ 27 µM) | 12.5 (≈ 27 µM) | 12.5 (≈ 27 µM) | 17 | 12 | – | 11 | – | 14 | 8 | – | –
4 | Cc1cccc(NC2=Nn3c(nnc3-c3cc(F)c(Cl)cc3Cl)SC2)c1C | 12.5 (≈ 29.6 µM) | > 100 | 6.25 (≈ 14.8 µM) | 12.5 (≈ 29.6 µM) | 25 (≈ 59.2 µM) | > 100 | 25 (≈ 59.2 µM) | 6.25 (≈ 14.8 µM) | 25 (≈ 59.2 µM) | 6.25 (≈ 14.8 µM) | 12 | 18 | 10 | 16 | 25 | 19 | – | 10 | –
5 | COc1ccc(NC2=Nn3c(nnc3-c3cc(F)c(Cl)cc3Cl)SC2)cc1 | > 100 | 12.5 (≈ 29.5 µM) | 6.25 (≈ 14.7 µM) | 12.5 (≈ 29.5 µM) | 12.5 (≈ 29.5 µM) | 6.25 (≈ 14.7 µM) | 6.25 (≈ 14.7 µM) | 12.5 (≈ 29.5 µM) | 25 (≈ 58.9 µM) | > 100 | 15 | – | 19 | 12 | 22 | 12 | 13 | 16 | 18
6 | Fc1cc(-c2nnc3n2N=C(Nc2ccc(Cl)cc2Cl)CS3)c(Cl)cc1Cl | 12.5 (≈ 27 µM) | 12.5 (≈ 27 µM) | > 100 | 6.25 (≈ 13.5 µM) | – | 25 (≈ 54 µM) | 12.5 (≈ 27 µM) | 12.5 (≈ 27 µM) | > 100 | 12.5 (≈ 27 µM) | – | 12 | 15 | 19 | – | 17 | 11 | – | 8
7 | Fc1cc(-c2nnc3n2N=C(Nc2c(Cl)cccc2Cl)CS3)c(Cl)cc1Cl | 25 (≈ 54 µM) | 12.5 (≈ 27 µM) | > 100 | 25 (≈ 54 µM) | 12.5 (≈ 27 µM) | > 100 | 6.25 (≈ 13.5 µM) | > 100 | > 100 | 25 (≈ 54 µM) | – | 10 | 18 | 10 | – | – | 12 | 15 | –
8 | O=C(O)c1cn(C2CC2)c2cc(N3CCNCC3)c(F)cc2c1=O [CIPROFLOXACIN] | – | – | – | – | 6.25 (≈ 18.9 µM) | – | – | 6.25 (≈ 18.9 µM) | – | – | 33 | – | – | – | 25 | 22 | – | 25 | –
9 | C[C@@H]1[C@H](O)[C@@H](C)/C=C/C=C/C=C/C=C/C=C/C=C/C=C/[C@H](O[C@@H]2O[C@H](C)[C@@H](O)[C@H](N)[C@@H]2O)C[C@@H]2O[C@](O)(C[C@@H](O)C[C@@H](O)[C@H](O)CC[C@@H](O)C[C@@H](O)CC(=O)O[C@H]1C)C[C@H](O)[C@H]2C(=O)O [AMPHOTERICIN B] | – | 6.25 (≈ 6.76 µM) | – | 6.25 (≈ 6.76 µM) | – | 6.25 (≈ 6.76 µM) | 6.25 (≈ 6.76 µM) | – | – | 6.25 (≈ 6.76 µM) | – | 23 | 20 | 22 | – | – | 19 | – | 25
10 | CCOc1ccc(NC2=Nn3c(nnc3-c3cc(F)c(Cl)cc3Cl)SC2)cc1 | > 100 | > 100 | 6.25 (≈ 14.3 µM) | 12.5 (≈ 28.5 µM) | – | 25 (≈ 57 µM) | 12.5 (≈ 28.5 µM) | 12.5 (≈ 28.5 µM) | 25 (≈ 57 µM) | 12.5 (≈ 28.5 µM) | 15 | 17 | 12 | 15 | 20 | 12 | – | – | 10

Continued, in another order:

Row | MIC (Escherichia coli) [µg/mL] | MIC [1] [µg/mL] | MIC (Staphylococcus aureus [2]) [µg/mL] | MIC (Aspergillus fumigatus [3]) [µg/mL] | MIC (Streptococcus pyogenes [5]) [µg/mL] | MIC (Aspergillus flavus [7]) [µg/mL] | MIC (Candida albicans [11]) [µg/mL] | MIC (Klebsiella pneumoniae [12]) [µg/mL] | MIC (Pseudomonas aeruginosa [14]) [µg/mL] | MIC (Talaromyces marneffei [15]) [µg/mL] | SMILES | inhibition zone (IZ) (Pseudomonas aeruginosa [4]) [mm] | inhibition zone (IZ) (Talaromyces marneffei [6]) [mm] | inhibition zone (IZ) (Candida albicans [8]) [mm] | inhibition zone (IZ) (Aspergillus fumigatus [9]) [mm] | inhibition zone (IZ) (Staphylococcus aureus [10]) [mm] | inhibition zone (IZ) (Klebsiella pneumoniae [13]) [mm] | inhibition zone (IZ) [16] [mm] | inhibition zone (IZ) (Streptococcus pyogenes [17]) [mm] | inhibition zone (IZ) (Aspergillus flavus [18]) [mm]
11 | > 100 | > 100 | > 100 | > 100 | – | > 100 | > 100 | > 100 | > 100 | > 100 | Cc1cccc(C)c1NC(=O)CSc1nnc(-c2cc(F)c(Cl)cc2Cl)n1N | – | – | – | – | – | – | – | – | –
12 | > 100 | > 100 | > 100 | > 100 | – | > 100 | > 100 | > 100 | > 100 | > 100 | Nn1c(SCC(=O)Nc2ccc(Cl)cc2Cl)nnc1-c1cc(F)c(Cl)cc1Cl | – | – | – | – | – | – | – | – | –
13 | 12.5 (≈ 28.6 µM) | 12.5 (≈ 28.6 µM) | 6.25 (≈ 14.3 µM) | > 100 | 12.5 (≈ 28.6 µM) | > 100 | 12.5 (≈ 28.6 µM) | 25 (≈ 57.3 µM) | 25 (≈ 57.3 µM) | 12.5 (≈ 28.6 µM) | Cc1cc(C)c(NC2=Nn3c(nnc3-c3cc(F)c(Cl)cc3Cl)SC2)c(C)c1 | 16 | 11 | 13 | – | 23 | 8 | 14 | 15 | –
14 | 12.5 (≈ 29.6 µM) | 12.5 (≈ 29.6 µM) | > 100 | 25 (≈ 59.2 µM) | 12.5 (≈ 29.6 µM) | 12.5 (≈ 29.6 µM) | 25 (≈ 59.2 µM) | 12.5 (≈ 29.6 µM) | 12.5 (≈ 29.6 µM) | > 100 | Cc1ccc(NC2=Nn3c(nnc3-c3cc(F)c(Cl)cc3Cl)SC2)c(C)c1 | 18 | – | 8 | 9 | – | 14 | 12 | 11 | 15
15 | > 100 | 6.25 (≈ 13.8 µM) | > 100 | 12.5 (≈ 27.5 µM) | – | 6.25 (≈ 13.8 µM) | 12.5 (≈ 27.5 µM) | > 100 | > 100 | 12.5 (≈ 27.5 µM) | Cc1cc(C)c(NC(=O)CSc2nnc(-c3cc(F)c(Cl)cc3Cl)n2N)c(C)c1 | – | 13 | 11 | 15 | – | – | 17 | – | 23
16 | > 100 | > 100 | > 100 | > 100 | – | > 100 | > 100 | > 100 | > 100 | > 100 | CCOc1ccc(NC(=O)CSc2nnc(-c3cc(F)c(Cl)cc3Cl)n2N)cc1 | – | – | – | – | – | – | – | – | –
17 | 6.25 (≈ 14.1 µM) | > 100 | 6.25 (≈ 14.1 µM) | > 100 | 6.25 (≈ 14.1 µM) | > 100 | > 100 | 6.25 (≈ 14.1 µM) | 6.25 (≈ 14.1 µM) | > 100 | COc1ccc(NC(=O)CSc2nnc(-c3cc(F)c(Cl)cc3Cl)n2N)cc1 | 32 | – | – | – | 24 | 21 | – | 23 | –
18 | > 100 | > 100 | > 100 | > 100 | – | > 100 | > 100 | > 100 | > 100 | > 100 | Nn1c(SCC(=O)Nc2cccc(Cl)c2Cl)nnc1-c1cc(F)c(Cl)cc1Cl | – | – | – | – | – | – | – | – | –
